Calls of active or inactive are those of the source. The calls are words filed in the database; no cut-off is given here.
Legend:
Glutamate NMDA receptor = assay: In vitro inhibition of glutamate induced neuronal death in primary cultures of rat hippocampal neurons.; assay type: functional, tissue-based, Hippocampus
Rattus norvegicus [1] = organism: Rattus norvegicus; assay: Selectivity between protection against glutamate-induced neuronal damage and alpha 1 adrenergic affinity; Not significant
Summary of the method: (§1)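 Selectivity index: ratio of α1 adrenergic affinity ([3H]prazosin binding IC50) to neuroprotection IC50 (inhibition of glutamate-induced death of primary rat hippocampal neurons).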

[2] = target: T1, Adrenergic receptor alpha-1 (Rattus norvegicus, UniProt P15823+P23944+P43140); assay: In vitro binding affinity against Alpha-1 adrenergic receptor using [3H]prazosin as radioligand; assay type: protein assay
T1 sequence (P15823 whole entry): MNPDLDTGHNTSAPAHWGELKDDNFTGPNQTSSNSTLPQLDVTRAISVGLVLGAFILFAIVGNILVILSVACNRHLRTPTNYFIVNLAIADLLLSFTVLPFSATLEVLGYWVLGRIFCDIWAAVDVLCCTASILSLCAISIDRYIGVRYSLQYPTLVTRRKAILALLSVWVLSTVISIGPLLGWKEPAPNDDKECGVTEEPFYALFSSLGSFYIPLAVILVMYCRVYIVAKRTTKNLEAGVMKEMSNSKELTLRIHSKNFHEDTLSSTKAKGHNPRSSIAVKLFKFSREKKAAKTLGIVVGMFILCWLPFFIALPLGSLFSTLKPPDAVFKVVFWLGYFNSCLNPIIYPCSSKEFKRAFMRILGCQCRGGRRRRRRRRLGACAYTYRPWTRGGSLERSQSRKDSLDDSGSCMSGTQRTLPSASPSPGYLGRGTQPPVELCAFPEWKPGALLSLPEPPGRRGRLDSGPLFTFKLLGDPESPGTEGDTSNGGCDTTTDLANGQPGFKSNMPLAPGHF
T1 sequence (P23944 whole entry): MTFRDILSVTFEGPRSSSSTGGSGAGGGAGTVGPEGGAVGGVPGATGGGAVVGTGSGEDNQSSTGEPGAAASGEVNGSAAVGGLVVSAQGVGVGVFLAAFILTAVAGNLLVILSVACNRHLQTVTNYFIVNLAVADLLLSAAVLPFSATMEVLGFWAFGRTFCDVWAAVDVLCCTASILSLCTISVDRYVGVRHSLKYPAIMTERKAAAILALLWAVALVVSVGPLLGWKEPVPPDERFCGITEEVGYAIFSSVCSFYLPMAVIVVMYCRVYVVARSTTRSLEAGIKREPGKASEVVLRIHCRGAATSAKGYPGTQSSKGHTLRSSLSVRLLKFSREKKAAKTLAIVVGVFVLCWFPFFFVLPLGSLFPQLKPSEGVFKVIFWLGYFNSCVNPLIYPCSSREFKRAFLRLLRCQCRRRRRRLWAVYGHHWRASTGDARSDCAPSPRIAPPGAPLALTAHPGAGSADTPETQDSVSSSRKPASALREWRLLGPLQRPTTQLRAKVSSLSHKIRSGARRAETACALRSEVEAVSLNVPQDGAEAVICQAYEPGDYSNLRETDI
T1 sequence (P43140 whole entry): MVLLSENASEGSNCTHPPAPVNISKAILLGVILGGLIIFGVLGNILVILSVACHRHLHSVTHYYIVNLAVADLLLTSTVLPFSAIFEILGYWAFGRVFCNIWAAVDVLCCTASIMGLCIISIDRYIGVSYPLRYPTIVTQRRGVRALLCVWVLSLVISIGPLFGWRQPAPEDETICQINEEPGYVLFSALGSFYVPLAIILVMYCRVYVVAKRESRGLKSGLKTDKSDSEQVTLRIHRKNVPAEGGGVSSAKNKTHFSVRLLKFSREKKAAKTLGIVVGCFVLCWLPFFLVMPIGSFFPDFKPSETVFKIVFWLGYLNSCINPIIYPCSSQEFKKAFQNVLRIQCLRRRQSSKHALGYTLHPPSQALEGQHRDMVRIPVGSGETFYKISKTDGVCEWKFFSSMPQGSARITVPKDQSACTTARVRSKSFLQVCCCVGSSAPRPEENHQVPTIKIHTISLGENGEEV

Rattus norvegicus [3] = organism: Rattus norvegicus; assay: Selectivity between protection against glutamate-induced neuronal damage and alpha 1 adrenergic affinity; summary of the method: as §1
[4] = In vivo inhibition of NMDA-stimulated fos induction in mouse following i.p. administration.; assay type: functional; conditions: ip
Summary of the method: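 Male CF-1 mice (20–25 g), 12 h light/dark, 22 °C. Compound in 50% poly(ethylene glycol) given ip 30 min before NMDA 75 mg/kg ip (subseizure dose). After 1 h: pentobarbital, paraformaldehyde perfusion, two 50 μm hippocampal coronal sections per brain. Sheep anti-Fos (1:1500) immunostaining by avidin–biotin method, glucose oxidase substrate. ED50 calculated against vehicle-only and NMDA-only sections.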

Rattus norvegicus [5] = assay: In vivo inhibition of haloperidol-induced catalepsy in rat following s.c. administration.; assay type: functional; conditions: sc

IC50 [2]	Structure (SMILES)	IC50 (Glutamate NMDA receptor)	Selectivity ratio (Rattus norvegicus [1])	Selectivity ratio (Rattus norvegicus [3])	ED50 [4]	ED50 (Rattus norvegicus [5])
–	COC1(Cc2ccccc2)CCN([C@@H](C)[C@@H](O)c2ccc(O)cc2)CC1	> 10000 nM	inactive	–	–	–
3133 nM	C[C@@H]([C@@H](O)c1ccc(Cl)cc1)N1CCC(O)(c2ccccc2)CC1	> 1000 nM	inactive	–	–	–
6900 nM	C[C@@H]([C@@H](O)c1ccc(F)cc1)N1CCC(O)(c2ccccc2)CC1	> 1000 nM	inactive	–	–	–
> 10000 nM	C[C@@H]([C@@H](O)c1ccc(O)cc1)N1CCN(C(=O)c2ccccc2)CC1	> 10000 nM	inactive	–	–	–
2700 nM	C[C@@H]([C@@H](O)c1ccc(O)cc1)N1CCC(O)(c2ccc(F)cc2)CC1	4 nM	–	675	–	–
137 nM	C[C@@H]([C@@H](O)c1ccc(O)cc1)N1CCC(O)(CCc2ccccc2)CC1	1.3 nM	–	105	–	–
2350 nM	C[C@@H]([C@@H](O)c1ccc(O)cc1)N1CCC(O)(CCCc2ccccc2)CC1	15.7 nM	–	150	–	–
> 10000 nM	C[C@@H]([C@@H](O)c1ccc(O)cc1)N1CCC(O)(Cc2ccccc2)CC1	–	–	> 172	–	–
8450 nM	C[C@H]([C@H](O)c1ccc(O)cc1)N1CCC(O)(c2ccccc2)CC1	–	–	–	5 mg/kg	0.5 mg/kg
–	C[C@@H]([C@@H](O)c1ccc(O)cc1)N1CCN(Cc2ccccc2)CC1	–	inactive	–	–	–
> 10000 nM	C[C@@H]([C@@H](O)c1ccccc1)N1CCC(O)(c2ccccc2)CC1	> 1000 nM	inactive	–	–	–
2166 nM	Cc1ccc(C2(O)CCN([C@@H](C)[C@@H](O)c3ccc(O)cc3)CC2)cc1	2.7 nM	–	1080	–	–
> 10000 nM	CC[C@@H]([C@@H](O)c1ccc(O)cc1)N1CCC(O)(Cc2ccccc2)CC1	68 nM	–	> 147	–	–
> 10000 nM	CCC[C@@H]([C@@H](O)c1ccc(O)cc1)N1CCC(O)(Cc2ccccc2)CC1	–	–	7.7	–	–
19520 nM	C[C@@H]([C@@H](O)c1ccc(O)cc1)N1CCC(O)(c2ccccc2)CC1 (stereo in doubt) [TRAXOPRODIL]	–	–	–	1 mg/kg	0.4 mg/kg
1480 nM	C[C@@H]([C@@H](O)c1ccc(O)cc1)N1CCC(O)(c2ccc(Cl)cc2)CC1	2 nM	–	740	–	–
> 10000 nM	Oc1ccc(C(O)CN2CCC(O)(Cc3ccccc3)CC2)cc1 (stereo not given)	63 nM	–	> 158	–	–
5700 nM	C[C@@H]([C@@H](O)c1ccc(O)cc1)N1CCC(O)(c2ccccc2)CC1 (stereo in doubt; 10) [TRAXOPRODIL]	–	–	–	–	–
2300 nM	C[C@@H]([C@@H](O)c1ccc(O)cc1)N1CCC(O)(CCCCc2ccccc2)CC1	1000 nM	–	2.3	–	–
